In ChEMBL document CHEMBL4513216, “Probing the Open Global Health Chemical Diversity Library for Multistage-Active Starting Points for Next-Generation Antimalarials” (ACS Infect Dis, 2020):

test: Toxicity liver stage against HepG2, at 10uM; format: cell-based; design: test concentration 10 uM, cell line HepG2-A16-CD81EGFP; details: human, HepG2-A16-CD81EGFP cells; read-out: INHIBITION
How it was run: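 Uninfected HepG2-A16-CD81EGFP cells, 3 × 10^3 per well, 1536-well, plated on prespotted compound at 10 μM final, parasite-free screening media added to match infected plates; puromycin 10 μM positive, DMSO 0.5% negative; run in parallel with 48 h PbLuc assay at 37 °C, 5% CO2; viability by CellTiter-Glo luminescence, normalized to controls.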

In order of falling cytotoxicity at 10 µM:
1. CC(COc1ccccc1)NCc1cn2ccccc2n1 (stereo not given)  16.6%
2. Cn1cc(CNc2ncnc3c2CCN(Cc2ccsc2)CC3)cn1  15.5%
3. CC(=O)c1ccc(-n2c(C)cn(CCC(=O)NC(N)=O)c2=O)cc1  14.3%
4. CC(O)c1cn(Cc2cccc(C(F)(F)F)c2)nn1 (stereo not given)  14.1%
5. CC(C)n1nc2c(cc1=O)CN(CCOc1ccccc1C#N)CC2  13.7%
6. CC(C)=CCN1C(=O)[C@@H]2CC[C@H]1CN(c1ncccc1F)C2  9.72%
7. CC(=O)N1C[C@H]2CCCC(N3CCN(c4ncccn4)CC3)[C@H]2C1 (stereo not given in full)  9.46%
8. CCCn1ncc(CN(Cc2ccsc2)Cc2ccco2)c1C  9.27%
9. O=C(CN1CCOc2ccccc2C1)NCc1cc2n(n1)CCCNC2  8.1%
10. CCN(Cc1ccc(C)o1)C(=O)C(C)n1ccnc1C(C)C (stereo not given)  7.66%
11. CC(Cn1ccnc1)NCc1n[nH]c2c1CCC2 (stereo not given)  6.07%
12. O=C(NCCO)Nc1cccc(Cl)c1SC(F)F  5.98%
13. Cc1cc(=O)c2ccccc2n1CC1CCNC1 (stereo not given)  5.98%
14. Cc1nncn1CCNC(=O)C(C)(C)c1cccc(F)c1  5.73%
15. CCn1cnnc1CCNC(=O)c1ccc(F)c(Br)c1  5.36%
16. CC(CNCc1ccc(Br)cc1)Oc1ccccn1 (stereo not given)  5.36%
17. CCS(=O)(=O)c1ncc(CN2CCCC2)n1CCc1ccccc1  5.35%
18. CC(C)C1CN(S(=O)(=O)N(C)C)CCCN1Cc1ccc(F)cc1 (stereo not given)  5.17%
19. CN(C(=O)Cc1ccn(C)c1)C1CCCN(C2Cc3ccccc3C2)C1 (stereo not given)  4.77%
20. O=C(Cn1ccc2ccccc21)NCc1cc(N2CCOCC2)ncn1  4.44%
21. CCc1ocnc1C(=O)N1CCOC(CCCC(C)C)C1 (stereo not given)  4.29%
22. CN(CC1CCOC1)c1ncc(Br)cn1 (stereo not given)  4.23%
23. COc1ccc(CN2CCn3c(CNS(C)(=O)=O)nnc3C2)cc1  4.19%
24. CS(=O)(=O)N1C[C@H]2CC[C@@H](C1)N(C(=O)CCn1cnc3ccccc31)C2  4.11%
25. CC(C)(C)c1ccc(C(=O)C2CCCN(C(=O)CNS(C)(=O)=O)C2)cc1 (stereo not given)  4.1%
26. C=Cn1ncc(CN2C[C@@H]3C[C@@H](O)CN3C[C@H]2Cc2ccccc2)c1C  4.08%
27. Cc1cc(C(=O)N2C[C@H](c3ccccc3)[C@@H](N)C2)c2ccc(F)cc2n1  3.96%
28. NC(=O)CC1CCN(S(=O)(=O)N2CCCC2c2ccco2)CC1 (stereo not given)  3.82%
29. CC(C)C[C@@H](C(N)=O)n1cc(-c2cncnc2)nn1  3.28%
30. CC(NC(=O)CCCc1ccc(Cl)cc1)c1n[nH]c(=O)[nH]1 (stereo not given)  3.26%
31. CN(C)CCOCC1CN(CC2CCOCC2)Cc2nnn(C)c21 (stereo not given)  3.01%
32. O=C([C@H]1CCS(=O)(=O)[C@@H]2CN(Cc3ccc(F)cc3)C[C@H]12)N1CCCC1  2.96%
33. CCC[C@H]1CN(CCS(C)(=O)=O)C[C@@H]1NC(=O)c1cc[nH]n1  2.75%
34. CCOC(=O)N1C[C@@H]2CC[C@H]1CN(Cc1ccccc1)C2  2.7%
35. O=C(c1ccnc(N2CCOC(C(F)(F)F)C2)c1)N1CCOCC1 (stereo not given)  2.52%
36. N#Cc1ccccc1C(=O)N1C[C@@H]2CC[C@H]1CN(c1ncccn1)C2  2.43%
37. CN(C)c1nccc(NCc2cc(-c3ccco3)n[nH]2)n1  2.27%
38. CN(C)C(=O)[C@@H]1C[C@@H]2CCN(Cc3ccc4c(c3)OCO4)C[C@@H]2O1  2.26%
39. Cc1cccc(CN2C[C@@H](CN3CCCN(C)CC3)C[C@H](CO)C2)n1  2.04%
40. CC(C)C1CN(c2ncccn2)CCC(=O)N1Cc1ccc(F)cc1 (stereo not given)  1.76%
41. Cc1nc2ccccn2c1CN1C[C@@H](CN2CCOCC2)[C@@H](CO)C1  1.73%
42. NC(=O)C1(c2cnccn2)CCCN1C(=O)Cc1ccsc1 (stereo not given)  1.54%
43. COc1ccccc1OCCCN1CCNC1=O  1.5%
44. Cc1nn(C(C)C)c(C)c1CN1CCC(c2cc(C(C)C)n[nH]2)CC1  1.34%
45. O=C(C1CCOC1)N1Cc2ccccc2OC2(CCOCC2)C1 (stereo not given)  1.32%
46. O=C(NCCCOc1cccnc1)c1cn(Cc2ccccc2F)nn1  1.03%
47. Cc1nc(CN2CCC23CCN(C(=O)c2ccncc2)CC3)cs1  0.933%
48. CCc1oc(C(=O)N[C@@H]2c3ccccc3C[C@@H]2O)cc1C  0.243%
49. Cn1ccnc1C(O)c1ccccc1N1CCN(CC2CCCC2)CC1 (stereo not given)  0.135%
50. Cc1cc(C(=O)NCc2c(C)nn(C)c2C)nc(N2CCOCC2)n1  0.0436%
51. CCCN1CCC(Cc2noc(-c3ncccc3C)n2)CC1  0.0119%
52. CCn1nc(C)c(CN2CCC(c3ccn[nH]3)C2)c1C (stereo not given)  -0.125%
53. Cc1cc(C(C)(O)CNC(=O)c2ccc(Br)o2)c(C)o1 (stereo not given)  -0.159%
54. COc1ccccc1C(=O)NCc1n[nH]c(C)n1  -0.519%
55. Cc1ccccc1C(C(=O)N(C)Cc1cnn(C)c1)N(C)C (stereo not given)  -0.837%
56. Cc1c(CN2CCCC2c2cncc(CN3CCCC3)n2)cnn1C (stereo not given)  -1.15%
57. COc1cccc(NC(=O)NCc2cnn(C)c2)c1  -1.59%
58. Cc1cnn(C2(C(=O)O)CCN(c3ccncc3F)CC2)c1  -1.94%
59. CN(C)C(=O)c1nc(CN2C(=O)OC[C@@H]2c2ccccc2)no1  -1.95%
60. Cc1ccccc1SC1CCN(C(=O)C2CNC(=O)N2)CC1 (stereo not given)  -2.22%
61. COc1ccc([C@@H]2CN(C(=O)CCCc3cn[nH]c3)C[C@H]2N(C)C)cc1  -2.31%
62. COc1ccc(Br)cc1CC(=O)N1CCCC1  -2.69%
63. O=C(c1cnnn1-c1ccccc1)N1CCCC(c2ccn[nH]2)C1 (stereo not given)  -2.75%
64. CCS(=O)(=O)N1CCCC(c2nccn2Cc2cccnc2)C1 (stereo not given)  -2.78%
65. CC(C)[C@H]1CN(c2ccnc(N)n2)C[C@@H]1NC(=O)C1(C#N)CCOCC1  -2.8%
66. CCCc1noc(CNc2ccc(C(=O)N3CCCC3)cc2C)n1  -2.83%
67. Cc1ccc(C(=O)NS(=O)(=O)Cc2ccon2)c(C)c1  -3.16%
68. Cc1cccc(NCCOc2cccc(C#N)c2)c1C(N)=O  -3.59%
69. COCCN1CC(O)CN(C(=O)c2cccc(C(F)(F)F)c2)CC1=O (stereo not given)  -3.84%
70. Cc1ccc(C2(CN3CCN(Cc4cnc(C)n4C)CC3)CC2)cc1  -3.99%
71. CC(Cn1ccnc1)NC(=O)N1CCN(Cc2ccncc2)CC1 (stereo not given)  -4.1%
72. O=C(NCCN1CCCCCC1=O)c1n[nH]c(=O)c2ccccc12  -4.38%
73. Cc1cc(-c2ccccc2C(=O)O)nc(C2CCCN(C(C)C)C2)n1 (stereo not given)  -4.47%
74. CC(C)(C)c1nc(CN2CCC3(CCCO3)CCC2=O)no1 (stereo not given)  -4.57%
75. CN(Cc1ccc2nsnc2c1)CC1(O)CNCCOC1 (stereo not given)  -5.03%
76. CC(c1cccnc1)N(C)S(C)(=O)=O (stereo not given)  -5.21%
77. O=C(N1CCCO1)[C@@]12CCO[C@@H]1CCN(C1CCCCC1)C2  -5.23%
78. CC(=O)N(c1ccc(C)cc1)c1nc(CN2CCCC(C)C2)cs1 (stereo not given)  -6.71%
79. O=C(c1ccccc1OCC1CC1)N1CCCC1Cn1cccn1 (stereo not given)  -6.77%
80. Cc1ncsc1C(=O)NCc1ccnc(N2CCN(C)CC2)c1  -6.92%
81. O=C1OCCN1CCc1nc(-c2cc3c4c(c2)CC(=O)N4CCC3)cs1  -7.1%
82. Cc1nccn1CCCNc1nccnc1C#N  -7.21%
83. CCN1CCC(CC(=O)NCCc2nc(C)c(Cl)s2)CC1  -7.43%
84. COc1ccc(CC(=O)N2CCCC(c3nncn3C)C2)cc1 (stereo not given)  -7.47%
85. CN(Cc1nnc2n1CCC2)C(=O)Cc1ccc2c(c1)OCCO2  -7.86%
86. NC(=O)CN(CC(=O)NCCc1c(F)cccc1F)C1CCCC1  -8.02%
87. Cc1cccnc1[C@H](C)Nc1nc(-c2cccnc2)nc2c1CNC2  -8.52%
88. CCC(C(=O)N1CCN(S(=O)(=O)N2CCCC2)CC1)n1cccn1 (stereo not given)  -8.56%
89. CSCCC(NC(=O)c1nc(SC)ncc1Cl)C(=O)O (stereo not given)  -8.77%
90. COC1CN(C(=O)Nc2ccccc2)CCC(=O)N(C)c2ccccc21 (stereo not given)  -9.69%
91. CC(C)NC(=O)Cn1cc(-c2ccccc2)ncc1=O  -9.87%
92. O=C(c1cccn1Cc1cccs1)N1CCN(C2CC2)CC1  -10.4%
93. O=C(O)C1c2nc[nH]c2CCN1Cc1ccccc1-c1ccccc1 (stereo not given)  -10.5%
94. O=S1(=O)NC[C@H]2CCN(Cc3ccccc3)CC[C@H]21  -10.5%
95. COc1ccnc(CN2CC(=O)N(c3ccc(C)cc3)CC2C)c1OC (stereo not given)  -10.8%
96. CC(C(=O)N1CCCN(Cc2ccc(C#N)cc2)CC1)n1ccnc1 (stereo not given)  -10.9%
97. c1coc(-c2nnc(CN3CCOC(Cn4cccn4)C3)o2)c1 (stereo not given)  -11%
98. CSc1ccccc1NC(=O)C1CN(C(=O)c2ccc3c(c2)OCO3)C1  -12.3%
99. CCOCCC(=O)Nc1ccnn1-c1ccc(Cl)cc1  -12.6%
100. CSCC(=O)N(C)Cc1cnn(-c2ccc(F)cc2)c1  -13.4%
101. CCCc1cnc(C)nc1N1CCC2(CCCO2)CC1  -13.4%
102. Cc1oc(-c2nc(C#N)c(N(C)C)o2)cc1S(=O)(=O)N1CCCCCC1  -13.9%
103. COCCNc1ccc(CNC(=O)C2COc3ccccc32)cc1 (stereo not given)  -13.9%
104. CCN1CCOC(CNCc2ccccc2OCC(=O)N(C)C)C1 (stereo not given)  -15.4%
105. O=C(NCc1ccc2c(c1)CCCO2)c1cn2c(n1)CNCC2  -15.7%
106. CN1CCOC(CNCc2cccc(OCc3ccccn3)c2)C1 (stereo not given)  -16.5%
107. COc1ccccc1OC1CCN(C(=O)c2cnc(C)s2)CC1  -19.2%
108. c1csc(CNCC2COCc3c(-c4ccoc4)nnn3C2)n1 (stereo not given)  -107%
109. Cc1nc(CO[C@H]2CN(C(=O)c3ccc[nH]3)[C@@H]3COC[C@H]23)cs1  -110%
110. Cn1nccc1-c1cnc2n1CCNC21CCN(C(=O)C2(C)CC2)CC1  -111%
